Mdm2-MdmX inh = disrupts the human Mdm2-MdmX interaction. O15151+Q00987. SaOS-2 split-luciferase Mdm2/MdmX complementation, luminescence. inhibition, % at 8 µM. 330,000 tested, 3% active;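 active = inhibition of at least 50% at 8 µM in the primary screen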
Target sequence (O15151 whole entry, looked up): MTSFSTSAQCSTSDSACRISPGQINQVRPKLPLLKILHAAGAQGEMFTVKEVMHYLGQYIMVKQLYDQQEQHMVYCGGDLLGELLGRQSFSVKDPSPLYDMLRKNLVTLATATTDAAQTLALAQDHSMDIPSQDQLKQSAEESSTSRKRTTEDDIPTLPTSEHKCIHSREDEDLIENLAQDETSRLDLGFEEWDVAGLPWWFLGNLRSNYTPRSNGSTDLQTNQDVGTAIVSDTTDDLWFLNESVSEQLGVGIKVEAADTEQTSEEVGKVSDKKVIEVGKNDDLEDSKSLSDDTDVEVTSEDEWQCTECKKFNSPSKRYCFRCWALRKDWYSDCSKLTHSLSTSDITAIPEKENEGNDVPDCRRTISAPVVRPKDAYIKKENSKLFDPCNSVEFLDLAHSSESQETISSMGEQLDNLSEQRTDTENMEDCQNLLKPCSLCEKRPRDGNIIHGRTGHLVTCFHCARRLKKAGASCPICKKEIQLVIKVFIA
Target sequence (Q00987 whole entry, looked up): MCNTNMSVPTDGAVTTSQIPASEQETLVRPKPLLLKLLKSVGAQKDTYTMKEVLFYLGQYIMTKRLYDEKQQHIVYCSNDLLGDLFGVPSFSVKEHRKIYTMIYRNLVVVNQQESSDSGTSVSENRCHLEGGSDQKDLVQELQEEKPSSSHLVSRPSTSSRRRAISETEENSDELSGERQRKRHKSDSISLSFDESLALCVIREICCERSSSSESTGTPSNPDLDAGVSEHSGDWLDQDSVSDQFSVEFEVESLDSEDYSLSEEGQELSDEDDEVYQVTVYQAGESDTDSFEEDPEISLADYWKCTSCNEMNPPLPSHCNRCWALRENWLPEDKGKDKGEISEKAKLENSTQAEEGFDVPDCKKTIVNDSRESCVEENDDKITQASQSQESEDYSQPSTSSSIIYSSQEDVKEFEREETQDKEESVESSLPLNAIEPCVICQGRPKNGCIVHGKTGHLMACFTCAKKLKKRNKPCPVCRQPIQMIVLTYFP
T cruzi inh = blocks replication of Trypanosoma cruzi; T. cruzi beta-gal in NIH3T3, luminescence, 90 h; inhibition, % (no concentration beside the values); 300,000 tested, 1.4% active; AID 1885;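 active = mean inhibition across valid replicates above about 55%, limit read from the data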;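 also: signal also drops with host cell toxicity which is not excluded here; 0% = plate median of DMSO wells and 100% = zero luminescence signal; higher percent means less beta-gal luminescence so fewer parasites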
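Assay system: NIH/3T3 host cells with β-galactosidase reporter T. cruzi; input: 5,000 host fibroblasts per well; compound: single 50 nL compound addition per well in DMSO; timing: ≥90 h infection period, 3 h prior cell attachment; measured by: GalScreen β-gal luminescence, detergent lysis, 60 min; evaluation: percent inhibition of parasite-derived β-gal signal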
Calb FLC = C. albicans growth modulation with fluconazole; 300,000 tested, 0.57% active; growth inhibition, % (no concentration beside the values); C. albicans CaCi-2 (fluconazole-resistant clinical isolate) + fluconazole, Alamar Blue growth, 48 h;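 active = growth inhibition above about 58% in most replicates, limit read from the data, passing the limit was not always enough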;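 also: all wells also contain fluconazole at 8 µg/ml as a sub-toxic cotreatment; 0% = median of DMSO wells and 100% = median of geldanamycin control wells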
CSC inhib = blocks cancer stem cells; inhibition, % at 7.5 µM; 300,000 tested, 1.1% active; cancer stem cell-like cells viability, luminescence; AID 2717; in the data active = inhibition above about 75%; tested in HMLE shEcad cells
NALP3 yeast inh = NALP3 inhibition in yeast | Yeast reconstituted NLRP3/ASC/caspase-1, beta-gal luminescence, 24 h | inhibition, % at 10 µM | 330,000 tested, 0.39% active;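 active = inhibition of 50% or more; inactive = inhibition below 50%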;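 also: plate controls were induced DMSO wells for no effect and uninduced yeast grown without galactose for full effect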
Beta cell apopt = beta cell apoptosis inhibition; INS-1E cytokine-induced death, ATP luminescence, 48 h; percent of positive-control rescue, neutral wells zero; protection from apoptosis, % (test concentration not listed); 300,000 tested, 0.8% active;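 active = Every replicate reaches about 75%, or at least half do and their mean reaches it too, limit read from the data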;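 also: 0% = cytokine-treated negative control wells and 100% = positive control rescue; higher means more ATP so stronger rescue from cytokine killing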
Mdm2 MdmX conf = confirmation of human Mdm2/MdmX interaction inhibitors | 10,000 tested, 55% active | AID 489028 | shares compounds with Mdm2-MdmX inh | inhibition, % at 8 µM | Mdm2-MdmX binding, luminescent assay; in the data active = inhibition above about 40%
Full FLuc ctr = full-length luciferase inhibition in Mdm2/MdmX counter-screen. shares compounds with Mdm2-MdmX inh. SaOS-2 full-length luciferase counterscreen, luminescence. inhibition, % at 8 µM. 6,200 tested, 77% active. AID 504607;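 active = mean inhibition at 8 µM reaching about 37%, which flags the compound as non-specific, limit read from the data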;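 also: p53-null SaOS-2 cells with luciferase driven by a doxycycline-inducible promoter; compound on cells about two nights before reading with doxycycline added after day one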
The depositor's hits bear a star; . = not tested or not shown; ! = not active in a repeat. Rows were chosen to be rich in hits. Some 5.3% of all compounds tested hit in one or more screens of this group.

SMILES	Mdm2-MdmX inh	T cruzi inh	Calb FLC	CSC inhib	NALP3 yeast inh	Beta cell apopt	Mdm2 MdmX conf	Full FLuc ctr
C/C(=N\NC(=O)c1cccc(N/N=C(\C)c2ccccc2)c1)c1ccccc1	.	.	.	6	.	-5	.	.
CN(c1cccc(NC(=O)CN(c2ccc(Cl)c(Cl)c2)S(=O)(=O)c2ccccc2)c1)S(C)(=O)=O	21	26	9	45	5	-1	.	.
Cc1ccc2nsnc2c1NC(=O)c1ccc(-c2cc(Cl)ccc2Cl)o1	60*	19	-4	-18	11	47	23	.
COC(=O)N/N=C/c1cc(N=Nc2ccccc2Cl)ccc1O	17	4	-12	.	31	6	.	.
O=c1[nH]c2ccc(Cl)cc2c(O)c1Cc1ccccc1	0	0	30	-1	10	-7	.	.
CN(C(=O)COC(=O)Cc1c(Cl)cccc1Cl)c1c(N)n(Cc2ccccc2)c(=O)[nH]c1=O	-17	-7	4	.	15	0	.	.
COc1cccc(NC(=O)Nc2nc(SC(C)(C)C)ns2)c1	93*	27	3	96*	42	.	72*	57*
COC(=O)c1ccc(C(=O)NC(=S)Nc2ccc3nc(SC)sc3c2)cc1	81*	-8	6	-10	11	-6	25	.
CC(=O)SCCC(=O)Nc1ccccc1	-21	-14	-9	-8	13	-9	.	.
Cc1c(C(=O)N2CCN(Cc3ccc4c(c3)OCO4)CC2)sc2ncnc(N3CCN(c4ccccc4F)CC3)c12	63*	64*	-25	-4	19	-7	23	.
CCN1CCN(c2ccc(Nc3ccnc4ccccc34)cc2)CC1	87*	.	.	.	14	4	84*	30
Cc1ccc(C(O)(C(=O)NNc2ccc3ccccc3n2)c2ccc(C)cc2)cc1	51*!	36	1	-16	23	12	27	.
CCOC(=O)/C=c1\s/c(=C\c2ccc(-c3ccccc3)cc2)c(=O)n1CC(=O)NCc1ccc2c(c1)OCO2	84*	3	-2	8	9	5	9	.
O=C1CCCCc2sc(Br)c([N+](=O)[O-])c2N1	64*	-3	-17	23	19	-8	30	57*
COc1ccc(N/C=C/C(=O)c2cc(OC)c(OC)c(OC)c2)cc1	68*	-53	-14	68	15	31	60*	57*
CCOC(=O)c1cc(C#N)c(Nc2ccccc2OC)nc1C(F)(F)F	19	-1	-5	-8	2	.	.	.
COc1cc(/C=N/NC(=Nc2ccc(C)cc2)c2nc3ccccc3s2)ccc1O	83*	42	62	.	1	16	79*	51*
Cc1cc(OCC(=O)N2CCN(c3ccccc3)CC2)c2c(C)cc(=O)oc2c1	76*	7	-2	5	15	4	7	.
O=C(/C=C/c1ccc(OC(F)F)cc1)OCC(=O)N1CCc2ccccc21	36	32	-1	-12	26	-8	.	.
O=C1C(=O)N(CCN2CCOCC2)C(c2ccc(Cl)c(Cl)c2)/C1=C(/O)c1ccc2c(c1)OCO2 (stereo not given)	-4	-3	-4	10	1	-1	.	.
Cc1ccc(-n2ncc(C(=O)Nc3cc(Cl)ccc3Cl)c2C2CCNCC2)cc1	37	26	0	17	15	-7	.	.
C=CCc1cc(Cl)ccc1OCCCNCCO	30	38	-48	.	15	-8	.	.
COc1ccccc1CCNC(C)CCc1ccc(O)cc1 (stereo not given)	11	9	-18	6	17	-9	.	.
O=C(CSc1ccc(-c2ccc3c(c2)OCO3)nn1)Nc1nccs1	89*	-5	8	-8	-4	-1	16	.
O=c1nc2ccccc2c2n1CC(CN1CCN(c3cccc(Cl)c3)CC1)N2 (stereo not given)	2	-40	42	.	-10	-4	.	.

High-throughput results (PubChem BioAssay)
